Source: ChEMBL document CHEMBL5674889, “Enhanced JunD/RSK3 signalling due to loss of BRD4/FOXD3/miR-548d-3p axis determines BET inhibition resistance” (2020)
Calls of active or inactive are those of the source.

Experiments:
BT-474 = test: Antiproliferative activity in human BT-474 cells assessed as cell growth at 1 uM by CCK-8 assay; format: functional, cell-based
How it was run: (§1)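 Cells grown in 10% FBS medium (DMEM for BT-474 and MDA-MB-231) and seeded at 3000 cells/well, adhering overnight. Exposed to 1 μM for 48 h, with DMSO as control. Growth read by CCK-8 as background-subtracted signal normalized to the DMSO control. Mean ± SD of triplicates.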

MDA-MB-231 [1] = test: Antiproliferative activity in human MDA-MB-231 cells assessed as cell growth at 1 uM by CCK-8 assay; format: functional, cell-based; how it was run: as §1
MDA-MB-231 [2] = test: Effect on human MDA-MB-231 cells assessed as decrease in RSK3 protein expression in the presence of GDC-0994 at 1 uM by Western blot analysis; format: functional, cell-based
MDA-MB-231 [3] = test: Antiproliferative activity in human MDA-MB-231 cells assessed as reduced cell growth co-treated with GDC-0994 at 1 uM by CCK-8 assay; format: functional, cell-based
How it was run: (§2)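 MDA-MB-231 (DMEM + 10% FBS) or BT549 (RPMI-1640 + 10% FBS) seeded at 3000 cells/well and left to adhere overnight. Treated 48 h with the kinase inhibitors alone, combined, or together with JQ1. Growth measured by CCK-8 and normalized to the DMSO-treated control after background subtraction. Triplicates, mean ± SD, one-way ANOVA against JQ1 alone.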

BT-549 [4] = test: Antiproliferative activity in human BT-549 cells assessed as reduced cell growth co-treated with GDC-0994 at 1 uM by CCK-8 assay; format: functional, cell-based; how it was run: as §2
BT-549 [5] = test: Antiproliferative activity in human BT-549 cells assessed as reduction in cell growth at 1 uM by CCK-8 assay; format: functional, cell-based
MDA-MB-231 [6] = test: Antiproliferative activity in human MDA-MB-231 cells assessed as reduction in cell growth at 1 uM by CCK-8 assay; format: functional, cell-based
BT-549 [7] = test: Induction of apoptosis in human BT-549 cells in the presence of osimertinib at 1 uM by flow cytometry analysis; format: functional, cell-based
How it was run: (§3)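 Cells given JQ1 and/or osimertinib, then stained with Annexin V-FITC plus propidium iodide (10 min, room temperature, dark; 1 × 10^6 cells/ml in binding buffer after two PBS washes) and analysed by flow cytometry; one-way ANOVA.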

BT-549 [8] = test: Antiproliferative activity in human BT-549 cells assessed as reduction in size of tumor sphere at 1 uM by Tumor sphere assay; format: functional, cell-based
MDA-MB-231 [9] = test: Inhibition of cell migration in human MDA-MB-231 cells at 1 uM by transwell invasion assay; format: functional, cell-based
How it was run: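 Invasion assay: 1 × 10^5 cells seeded in Matrigel-coated upper Boyden chamber; lower chamber held serum-free medium with 100 nM LPA. After 24 or 48 h, invaded cells stained with crystal violet and counted.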

MDA-MB-231 [10] = test: Induction of apoptosis in human MDA-MB-231 cells in the presence of osimertinib at 1 uM by flow cytometry analysis; format: functional, cell-based; how it was run: as §3
MDA-MB-231 [11] = test: Antiproliferative activity in human BRD4-knockdown MDA-MB-231 cells assessed as cell growth at 1 uM by CCK-8 assay; format: functional, cell-based
How it was run: (§4)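 Vector control or BRD4-knockdown cells, 3000/well, adhered overnight, then DMSO or osimertinib for 48 h; growth by CCK-8, normalized to DMSO-treated control. Triplicates, mean ± SD; one-way ANOVA, vehicle vs osimertinib in knockdown clones.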

MDA-MB-231 [12] = test: Antitumor activity against human MDA-MB-231 cells xenografted in BALB/c nude mouse model assessed as reduction of tumor size in the presence of osimertinib at 35 mg/kg/day, sc administered every 2 days for 30 days; format: functional, organism-based; conditions: time 30.0 day
How it was run: (§5)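 MDA-MB-231 xenografts used 1 × 10^6 cells injected subcutaneously into female BALB/c nude mice (4–6 weeks). Animals were split into four groups (n = 7) at ~100 mm3: vehicle, osimertinib 10 mg/kg, 35 mg/kg agent, or the combination, each given every 2 days. Volume was measured by calliper as length × width²/2; tumours were weighed at end.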

MDA-MB-231 [13] = test: Effect on human MDA-MB-231 cells assessed as suppression of tumor sphere formation at 1 uM by Tumor sphere assay; format: functional, cell-based
BT-549 [14] = test: Inhibition of cell migration in human BT-549 cells at 1 uM by transwell invasion assay; format: functional, cell-based
MDA-MB-231 [15] = test: Induction of apoptosis in human MDA-MB-231 cells assessed as caspase-3 cleavage in the presence of osimertinib at 1 uM by Western blotting analysis; format: functional, cell-based
MDA-MB-231 [16] = test: Antiproliferative activity in human MDA-MB-231 cells assessed as reduction in size of tumor sphere at 1 uM by Tumor sphere assay; format: functional, cell-based
MDA-MB-231 [17] = test: Antiproliferative activity in human MDA-MB-231 cells assessed as inhibited cell growth at 1 uM by CCK-8 assay; format: functional, cell-based
BT-549 [18] = test: Effect on human BT-549 cells assessed as suppression of tumor sphere formation at 1 uM by Tumor sphere assay; format: functional, cell-based
MDA-MB-231 [19] = test: Antitumor activity against human MDA-MB-231 cells xenografted in BALB/c nude mouse model assessed as reduction of tumor weight in the presence of osimertinib at 35 mg/kg/day, sc administered every 2 days for 30 days; format: functional, organism-based; conditions: time 30.0 day; how it was run: as §5
BT-549 [20] = test: Antiproliferative activity in human BT-549 cells assessed as cell viability at 1 uM by CCK-8 assay; format: functional, cell-based
BT-549 [21] = test: Antiproliferative activity in human BRD4-knockdown BT-549 cells assessed as cell growth at 1 uM by CCK-8 assay; format: functional, cell-based; how it was run: as §4
MDA-MB-231 [22] = test: Effect on human MDA-MB-231 cells assessed as RSK3 protein expression in the presence of XMD8-92 at 1 uM by Western blot analysis; format: functional, cell-based
MDA-MB-231 [23] = test: Effect on human MDA-MB-231 cells assessed as EGFR protein expression at 1 uM by Western blot analysis; format: functional, cell-based
MDA-MB-231 [24] = test: Antiproliferative activity in human MDA-MB-231 cells assessed as reduced cell growth co-treated with XMD8-92 at 1 uM by CCK-8 assay; format: functional, cell-based; how it was run: as §2
BT-549 [25] = test: Antiproliferative activity in human BT-549 cells assessed as reduced cell growth co-treated with XMD8-92 at 1 uM by CCK-8 assay; format: functional, cell-based; how it was run: as §2
BT-549 [26] = test: Effect on human BT-549 cells assessed as RPS6KA2 protein expression by Western blot analysis; format: functional, cell-based
MDA-MB-231 [27] = test: Effect on human MDA-MB-231 cells assessed as RPS6KA2 protein expression by Western blot analysis; format: functional, cell-based
BT-549 [28] = test: Effect on human BT-549 cells assessed as JunD protein expression by Western blot analysis; format: functional, cell-based
MDA-MB-231 [29] = test: Effect on human MDA-MB-231 cells assessed as JunD protein expression by Western blot analysis; format: functional, cell-based

Oc1c(F)cc(-c2cnccc2-c2ccc(N3CCOCC3)cc2)cc1F
active: Activity (BT-474) | Activity (MDA-MB-231 [1])

CCOc1cc(N2CCC(O)CC2)ccc1Nc1ncc2c(n1)N(C)c1ccccc1C(=O)N2C
active: Activity (MDA-MB-231 [2]) | Activity (MDA-MB-231 [3]) | Activity (BT-549 [4])

C[S+]([O-])c1ccc(-c2nc(-c3ccc(F)cc3)c(-c3ccncc3)[nH]2)cc1 (stereo not drawn)
active: Activity (BT-549 [5]) | Activity (MDA-MB-231 [6])

C=CC(=O)Nc1cc(Nc2nccc(-c3cn(C)c4ccccc34)n2)c(OC)cc1N(C)CCN(C)C
active: Activity (BT-549 [7]) | Activity (BT-549 [8]) | inhibition (MDA-MB-231 [9]) | Activity (MDA-MB-231 [10]) | Activity (MDA-MB-231 [11]) | Activity (MDA-MB-231 [12]) | Activity (MDA-MB-231 [13]) | inhibition (BT-549 [14]) | Activity (MDA-MB-231 [15]) | Activity (MDA-MB-231 [16]) | Activity (MDA-MB-231 [17]) | Activity (BT-549 [18]) | Activity (MDA-MB-231 [19]) | Activity (BT-549 [20]) | Activity (BT-549 [21])

Cn1nccc1Nc1nccc(-c2ccn([C@H](CO)c3ccc(Cl)c(F)c3)c(=O)c2)n1
active: Activity (MDA-MB-231 [22]) | Activity (MDA-MB-231 [23]) | Activity (MDA-MB-231 [24]) | Activity (BT-549 [25])

CCNC(=O)C[C@@H]1N=C(c2ccc(Cl)cc2)c2cc(OC)ccc2-n2c(C)nnc21
active: Activity (BT-549 [26]) | Activity (MDA-MB-231 [27]) | Activity (BT-549 [28]) | Activity (BT-549 [20]) | Activity (MDA-MB-231 [29])

COc1cc2c(cc1-c1c(C)noc1C)ncc1[nH]c(=O)n([C@H](C)c3ccccn3)c12
active: Activity (BT-549 [26]) | Activity (MDA-MB-231 [27]) | Activity (BT-549 [28]) | Activity (BT-549 [20]) | Activity (MDA-MB-231 [29])

CN1CCN(c2ccc(-c3ccncc3-c3cc(F)c(O)c(F)c3)cc2)CC1
active: Activity (BT-474) | Activity (MDA-MB-231 [1])
